# From ChEMBL document CHEMBL1142991, “Structure-activity relationship study to understand the estrogen receptor-dependent gene activation of aryl- and alkyl-substituted 1H-imidazoles” (J Med Chem, 2007)
# Calls of active or inactive are those of the source. No cut-off for these calls is given here.
# How the values were obtained:
# MCF7-2A [1] = assay: Activation of transcriptional activity at ERalpha expressed in MCF7-2a cells assessed as luciferase expression at 10 uM relative to estradiol; assay type: functional, cell-based, Homo sapiens; details: for EC50: Homo sapiens, MCF7-2A, in the assay text read “relative to estradiol” for “at 10 uM relative to estradiol”
# How it was run: (§1)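 Reporter cells: MCF-7-2a (stable ERE_wtcluc) kept one week in DMEM with L-glutamine, antibiotics, dextran/charcoal-treated BCS (50 mL/L); seeded ~2.2 × 10⁵ cells/mL in six-well plates, compound added after 24 h at 10^-5 to 10^-10 M, 50 h incubation; lysed, luciferase luminescence read 10 s, normalized to Bradford protein; expressed as % of 10^-8 M estradiol; triplicate, single experiment.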
# [2] = molecular target: T1, Estrogen receptor (Bos taurus) (UniProt P49884); assay: Displacement of [3H]estradiol from calf ER alpha after 16 hrs relative to estradiol
# T1 sequence (whole entry): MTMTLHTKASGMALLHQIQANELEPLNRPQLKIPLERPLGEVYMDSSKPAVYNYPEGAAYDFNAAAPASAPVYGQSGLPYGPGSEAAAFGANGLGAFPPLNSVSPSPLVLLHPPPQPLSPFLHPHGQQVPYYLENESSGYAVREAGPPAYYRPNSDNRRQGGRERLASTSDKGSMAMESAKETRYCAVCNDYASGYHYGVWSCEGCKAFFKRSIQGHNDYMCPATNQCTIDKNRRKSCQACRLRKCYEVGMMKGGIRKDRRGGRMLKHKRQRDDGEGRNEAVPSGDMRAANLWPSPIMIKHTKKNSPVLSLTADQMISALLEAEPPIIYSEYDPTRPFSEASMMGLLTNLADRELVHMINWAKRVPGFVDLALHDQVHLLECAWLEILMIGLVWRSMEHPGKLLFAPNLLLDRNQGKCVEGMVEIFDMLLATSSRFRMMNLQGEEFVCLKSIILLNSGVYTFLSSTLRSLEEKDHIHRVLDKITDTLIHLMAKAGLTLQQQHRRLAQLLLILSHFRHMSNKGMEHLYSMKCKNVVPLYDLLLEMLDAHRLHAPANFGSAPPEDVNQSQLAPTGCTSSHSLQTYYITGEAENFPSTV
# How it was run: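 Calf uterine cytosol as receptor source, shaken with 17β-[³H]estradiol and competitor at 4 °C for 16 h; dextran-coated charcoal stop, centrifugation, supernatant radioactivity counted. Six competitor concentrations; % bound label plotted against log concentration, and the concentration giving 50% displacement taken for competitor and for unlabeled estradiol to give relative binding affinity.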
# MCF7-2A [3] = assay: Activation of transcriptional activity at ERalpha expressed in MCF7-2a cells assessed as luciferase expression relative to estradiol; assay type: functional, cell-based; details: Homo sapiens; how it was run: as §1
# Homo sapiens = species: Homo sapiens; assay: Decrease in COX activity
Structure (SMILES),RBA [2] [%],Activity (MCF7-2A [1]) [%],other results
Oc1ccc(-c2nc(-c3ccc(O)cc3Cl)n(-c3ccc(O)cc3)c2-c2ccccc2)cc1,–,50,–
Oc1ccc(-c2nc(-c3ccc(O)cc3Cl)c(-c3ccccc3)n2-c2ccc(O)cc2)cc1,–,40,–
CCc1c(-c2ccc(O)cc2)nc(-c2ccccc2)n1-c1ccc(O)cc1,–,90,EC50 (MCF7-2A [3]): 61 nM
Cc1c(-c2ccc(O)cc2Cl)nc(-c2ccc(O)cc2Cl)n1-c1ccc(O)cc1,0.11,–,–
Cc1c(-c2ccc(O)cc2)nc(-c2ccc(O)cc2)n1-c1ccc(O)cc1,–,100,EC50 (MCF7-2A [1]): 140 nM
Oc1ccc(-c2nc(-c3ccc(O)cc3)n(-c3ccc(O)cc3)c2-c2ccccc2)cc1,–,100,EC50 (MCF7-2A [1]): 350 nM
CCc1c(-c2ccc(O)cc2)nc(-c2ccc(O)cc2)n1-c1ccccc1,–,60,–
Oc1ccc(-c2cn(-c3ccc(O)cc3)c(-c3ccc(O)cc3Cl)n2)cc1,–,–,Activity (Homo sapiens): inactive
Oc1ccc(-c2nc(-c3ccc(O)cc3Cl)cn2-c2ccc(O)cc2)cc1,–,–,Activity (Homo sapiens): Active

# Continued, in another order:
RBA [2] [%],Structure (SMILES),Activity (MCF7-2A [1]) [%],other results
0.19,CCc1c(-c2ccc(O)cc2)nc(-c2ccc(O)cc2Cl)n1-c1ccc(O)cc1,–,EC50 (MCF7-2A [3]): 480 nM
0.11,CCc1c(-c2ccc(O)cc2)nc(-c2ccc(O)cc2)n1-c1ccc(O)cc1,140,EC50 (MCF7-2A [1]): 77 nM
0.09,Oc1ccc(-n2cc(-c3ccc(O)cc3Cl)nc2-c2ccc(O)cc2Cl)cc1,–,Activity (Homo sapiens): Active
